This passage reports mortality results from ChEMBL document CHEMBL3046721, “3-(Arylthiomethyl)isoxazole-4,5-dicarboxamides: chemoselective nucleophilic chemistry and insecticidal activity” (2009).

Calls of active or inactive are those of the source.

Test [1] has as its system Spodoptera exigua. As to the kind of experiment: Insecticidal activity against larvae of Spodoptera exigua fed with artificial diet containing compound assessed as mortality after 6 days by high-throughput screening assay. Type of test: functional. On the set-up: concentration or dose not given beside the values. Put shortly:
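Artificial diet (100 μl/well, 96-well) pretreated with 12 μg compound in 30 μl DMSO-acetone-water (2:1:7), dried several hours, then seeded with eggs. Plates covered, kept in dark at 29°C, mortality recorded 6 days post-treatment. Six replicates per treatment.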

Test [2] relates to Spodoptera exigua. Put plainly: Insecticidal activity against second-instar larval stage of Spodoptera exigua fed with artificial diet containing compound assessed as mortality at 50 ug/cm2 after 5 days by diet-based secondary assay. It is filed as functional. The settings on record: 120 h. Put shortly: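 Second-instar larvae on 128-well trays with 1 mL diet dosed at 50 μg/cm2, eight wells per treatment under clear plastic. Percent mortality averaged over the eight wells, scored 5 days after assay start; tested only on primary-screen hits (>67% mortality).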

The subject of test [3] is Aedes aegypti. Put plainly: Insecticidal activity against larvae of Aedes aegypti assessed as mortality after 3 days by high-throughput screening assay. Type of test: functional, organism-based. Summed up: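 One-day-old larvae placed in 96-well plates pre-treated with 6 μg/well, applied in 15 μl DMSO-acetone-water (1:1:8) and dried. Plates lidded, held at room temperature, mortality graded 3 days post-treatment. Six replicates per treatment.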

Test [4] concerns Helicoverpa zea. Put plainly: Insecticidal activity against second-instar larval stage of Helicoverpa zea (corn earworm) fed with artificial diet containing compound assessed as mortality after 5 days by diet-based secondary assay. It is filed as functional, organism-based. Summed up:
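Follow-up for primary-screen hits (>67% mortality): 128-well diet trays, 1 mL diet containing selected dosages, second-instar larvae. Wells covered with clear plastic, eight wells per treatment, percent mortality averaged over eight wells at 5 days. Approximate LC50 estimated by probit analysis.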

What is called mortality is the share of the test organisms that died. For the compound `COCCNC(=O)c1onc(CSc2cccc(OC)c2)c1C(=O)NCCOC`, the mortality in test [1] is listed as 67%. Besides, the mortality at 50 µg/cm2 in test [2] is 0%. In test [3], the mortality result is “inactive”.
For the compound `CC(C)CCNC(=O)c1c(CSc2ccccc2)noc1C(=O)NCc1ccccc1`, the mortality in test [1] stood at 67%. In test [2], the mortality at 50 µg/cm2 turned out to be 0%. Also, the mortality result in test [3] was “inactive”.
With `CCCNC(=O)c1onc(CS(=O)(=O)c2ccc(Cl)cc2)c1C(=O)NCCC`, the mortality in test [1] was found to be 83%. Further, the mortality at 50 µg/cm2 in test [2] came out at 0%. Moreover, the mortality result in test [4] and in test [3] was “inactive” each time.
For `CC(C)CCNC(=O)c1onc(CSc2ccc(F)cc2)c1C(=O)NCCC(C)C`, the mortality in test [1] is listed as 100%. For the same compound, the mortality at 50 µg/cm2 in test [2] stood at 38%. Besides, the mortality result in test [4] and in test [3] was “inactive” in each case.
In the case of `CCCCNC(=O)c1c(CS(=O)(=O)c2ccc(Cl)cc2)noc1C(=O)NCc1ccccc1`, the mortality in test [1] worked out at 83%. Also, the mortality at 50 µg/cm2 in test [2] is 0%. The mortality entry in test [4] and in test [3] was “inactive” in each case.
For `COCCNC(=O)c1onc(CSc2ccncc2)c1C(=O)NCCOC`, the mortality in test [1] is given as 50%. Besides, in test [3], the mortality result is “inactive”.
Regarding `O=C(NCc1ccccc1)c1onc(CSc2ccccn2)c1C(=O)NCc1ccccc1`, the mortality in test [1] is 67%. The mortality at 50 µg/cm2 in test [2] stood at 0%. For the same compound, the mortality entry in test [3] was “inactive”.
Turning to `C=CCNC(=O)c1c(CSc2ccccc2)noc1C(=O)NCc1ccccc1`, the mortality in test [1] is recorded as 0%. In addition, in test [3], the mortality result is “inactive”.
For `CCCNC(=O)c1onc(CSc2cccc(OC)c2)c1C(=O)NCCC`, in test [1], the mortality stood at 50%. Besides, in test [3], the mortality result is “inactive”.
With `COCCNC(=O)c1onc(CSc2ccc(Cl)cc2)c1C(=O)NCCOC`, the mortality in test [1] came to 83%. Also, the mortality at 50 µg/cm2 in test [2] stood at 0%. Further, the mortality entry in test [4] and in test [3] was “inactive” each time.
`C=CCNC(=O)c1onc(CSc2ccc(Cl)cc2)c1C(=O)NCC=C`: in test [1], the mortality is given as 17%. Moreover, the mortality result in test [3] is “inactive”.
As to `CC(C)NC(=O)c1onc(CSc2ccc(Cl)cc2)c1C(=O)NC(C)C`, the mortality in test [1] was found to be 83%. Further, the mortality at 50 µg/cm2 in test [2] amounted to 0%. The mortality result in test [4] and in test [3] was “inactive” in each case.
`CCCCNC(=O)c1c(CS(=O)(=O)c2ccccc2)noc1C(=O)NCc1ccccc1`: the mortality in test [1] was 67%. Further, in test [2], the mortality at 50 µg/cm2 stood at 0%. In test [3], the mortality entry is “inactive”.
The matching figures for `CCCCNC(=O)c1onc(CSc2ccncc2)c1C(=O)NCCCC`: 67%, 0% and “inactive”.
Turning to `C=CCNC(=O)c1onc(CSc2ccccn2)c1C(=O)NCC=C`, the mortality in test [1] came to 17%. For the same compound, the mortality result in test [3] was “inactive”.
Turning to `CC(C)CCNC(=O)c1c(CSc2ccc(Cl)cc2)noc1C(=O)NCc1ccccc1`, in test [1], the mortality turned out to be 67%. Also, the mortality at 50 µg/cm2 in test [2] turned out to be 0%. Further, the mortality result in test [3] is “inactive”.
As for `COCCNC(=O)c1onc(CSc2ccc(F)cc2)c1C(=O)NCCOC`, the mortality in test [1] is 67%. In addition, the mortality at 50 µg/cm2 in test [2] stood at 0%. The mortality result in test [3] was “inactive”.
Take `CCCCNC(=O)c1onc(CSc2ccc(Cl)cc2)c1C(=O)NCCCC`: the mortality in test [1] turned out to be 33%. Also, the mortality entry in test [3] is “inactive”.
For `CCCNC(=O)c1c(CS(=O)(=O)c2ccc(Cl)cc2)noc1C(=O)NCc1ccccc1`, the mortality in test [1] came out at 100%. The mortality at 50 µg/cm2 in test [2] was 0%. The mortality result in test [4] and in test [3] was “inactive” in each case.
Turning to `COc1cccc(SCc2noc(C(=O)NCCC(C)C)c2C(=O)NCCC(C)C)c1`, in test [3], the mortality entry was “inactive”.
As for `CCCCNC(=O)c1onc(CSc2ccc(F)cc2)c1C(=O)NCCCC`, the mortality in test [1] is given as 50%. Also, the mortality entry in test [3] was “inactive”.
In the case of `COCCNC(=O)c1c(CSc2ccc(Cl)cc2)noc1C(=O)NCc1ccccc1`, the mortality in test [1] is 17%. For the same compound, in test [3], the mortality result was “inactive”.
For the compound `CC(C)NC(=O)c1c(CS(=O)(=O)c2ccc(Cl)cc2)noc1C(=O)NCc1ccccc1`, the mortality entry in test [3] is “inactive”.
Take `COCCNC(=O)c1c(CSc2ccccc2)noc1C(=O)NCc1ccccc1`: in test [1], the mortality amounted to 17%. Further, the mortality result in test [3] is “inactive”.
Take `CCCCNC(=O)c1onc(CSc2cccc(OC)c2)c1C(=O)NCCCC`: the mortality entry in test [3] was “inactive”.
Turning to `CCCNC(=O)c1onc(CSc2ccc(F)cc2)c1C(=O)NCCC`, the mortality in test [1] is reported as 33%. Moreover, the mortality entry in test [3] was “inactive”.
Consider `CCCCNC(=O)c1onc(CSc2ccccc2)c1C(=O)NCCCC`, for which the mortality entry in test [3] is “inactive”.
For the compound `COCCNC(=O)c1c(CS(=O)(=O)c2ccccc2)noc1C(=O)NCc1ccccc1`, in test [1], the mortality came to 100%. Besides, the mortality entry in test [4] and in test [3] was “inactive” each time.
As for `CC(C)NC(=O)c1onc(CSc2ccc(F)cc2)c1C(=O)NC(C)C`, the mortality in test [1] is on record as 50%. Also, the mortality result in test [3] was “inactive”.
Consider `O=C(NCc1ccccc1)c1onc(CSc2ccc(F)cc2)c1C(=O)NCc1ccccc1`, for which the mortality in test [1] is 67%. Besides, the mortality at 50 µg/cm2 in test [2] was found to be 0%. In test [3], the mortality entry is “inactive”.
Consider `CCCNC(=O)c1onc(CSc2cc(C)cc(C)c2)c1C(=O)NCCC`, for which the mortality in test [1] worked out at 50%. The mortality entry in test [3] was “inactive”.
On to `O=C(NCc1ccccc1)c1onc(CSc2ccccc2)c1C(=O)NCc1ccccc1`, for which, in test [1], the mortality amounted to 67%. In test [3], the mortality result is “inactive”.
Turning to `Cc1cc(C)cc(SCc2noc(C(=O)NCCC(C)C)c2C(=O)NCCC(C)C)c1`, the mortality entry in test [3] was “inactive”.
As to `CCCNC(=O)c1onc(CSc2ccccn2)c1C(=O)NCCC`, in test [1], the mortality was 50%. The mortality entry in test [3] was “inactive”.
For `COc1cccc(SCc2noc(C(=O)NCc3ccccc3)c2C(=O)NCc2ccccc2)c1`, the mortality in test [1] was found to be 50%. For the same compound, the mortality entry in test [3] was “inactive”.
Turning to `CCCCNC(=O)c1onc(CSc2cc(C)cc(C)c2)c1C(=O)NCCCC`, the mortality entry in test [3] was “inactive”.
Turning to `CCCCNC(=O)c1onc(CSc2ccccn2)c1C(=O)NCCCC`, the mortality entry in test [3] is “inactive”.
On to `CC(C)NC(=O)c1onc(CSc2ccccc2)c1C(=O)NC(C)C`, for which the mortality in test [1] came to 67%. In addition, the mortality at 50 µg/cm2 in test [2] stood at 0%. In addition, the mortality entry in test [3] was “inactive”.
For `CCCNC(=O)c1onc(CSc2ccc(Cl)cc2)c1C(=O)NCCC`, the mortality in test [1] came to 50%. In addition, the mortality entry in test [3] is “inactive”.
As to `O=C(NCc1ccccc1)c1onc(CSc2ccc(Cl)cc2)c1C(=O)NCc1ccccc1`, the mortality in test [1] came to 67%. For the same compound, the mortality at 50 µg/cm2 in test [2] is 0%. For the same compound, the mortality entry in test [3] is “inactive”.
On to `C=CCNC(=O)c1onc(CSc2ccncc2)c1C(=O)NCC=C`, for which the mortality in test [1] is 17%. Moreover, the mortality entry in test [3] is “inactive”.
Consider `CC(C)CCNC(=O)c1onc(CSc2ccccc2)c1C(=O)NCCC(C)C`, for which the mortality in test [1] is given as 33%. The mortality entry in test [3] is “inactive”.
With `C=CCNC(=O)c1onc(CSc2ccc(F)cc2)c1C(=O)NCC=C`, in test [1], the mortality is 67%. Further, in test [2], the mortality at 50 µg/cm2 stood at 0%. In test [3], the mortality entry was “inactive”.
Turning to `COCCNC(=O)c1onc(CSc2cc(C)cc(C)c2)c1C(=O)NCCOC`, the mortality result in test [3] is “inactive”.
`CCCNC(=O)c1onc(CSc2ccncc2)c1C(=O)NCCC`: the mortality in test [1] is 33%. In test [3], the mortality result was “inactive”.
As to `C=CCNC(=O)c1onc(CSc2cc(C)cc(C)c2)c1C(=O)NCC=C`, in test [1], the mortality stood at 17%. Also, the mortality entry in test [3] is “inactive”.
For `COCCNC(=O)c1onc(CSc2ccccn2)c1C(=O)NCCOC`, in test [1], the mortality is given as 17%. Further, the mortality entry in test [3] was “inactive”.
`O=C(NCc1ccccc1)c1onc(CSc2ccncc2)c1C(=O)NCc1ccccc1`: in test [3], the mortality entry was “inactive”.
As to `CC(C)CCNC(=O)c1onc(CSc2ccccn2)c1C(=O)NCCC(C)C`, the mortality entry in test [3] was “inactive”.
For the compound `C=CCNC(=O)c1onc(CSc2ccccc2)c1C(=O)NCC=C`, the mortality in test [1] was determined as 33%. In addition, the mortality result in test [3] is “inactive”.
Regarding `CCCNC(=O)c1onc(CSc2ccccc2)c1C(=O)NCCC`, in test [1], the mortality came to 50%. For the same compound, in test [3], the mortality result is “inactive”.
Regarding `Cc1cc(C)cc(SCc2noc(C(=O)NC(C)C)c2C(=O)NC(C)C)c1`, the mortality result in test [3] was “inactive”.
`CC(C)CCNC(=O)c1onc(CSc2ccncc2)c1C(=O)NCCC(C)C`: in test [1], the mortality was 83%. For the same compound, the mortality at 50 µg/cm2 in test [2] turned out to be 0%. Further, in test [3], the mortality result was “inactive”.
Regarding `C=CCNC(=O)c1onc(CSc2cccc(OC)c2)c1C(=O)NCC=C`, the mortality in test [1] was 67%. Also, the mortality at 50 µg/cm2 in test [2] worked out at 0%. The mortality result in test [3] was “inactive”.
Consider `CC(C)NC(=O)c1onc(CSc2ccccn2)c1C(=O)NC(C)C`, for which the mortality in test [1] came to 50%. For the same compound, the mortality entry in test [3] was “inactive”.
